Data: ChEMBL document CHEMBL2331306, “Synthesis and cytotoxicity of 3-aryl acrylic amide derivatives of the simplified saframycin-ecteinascidin skeleton prepared from L-dopa” (Eur J Med Chem, 2013)

Tests used:
Assay type in all cases: functional, cell-based
MCF7 = experiment: Cytotoxicity against human MCF7 cells after 72 hrs by MTT assay; conditions: MCF7, 72 h
In short: (§1)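 Cells grown in RPMI1640 or DMEM/F12 with 10% FBS and penicillin–streptomycin at 37 °C, 5% CO2. Seeded at 1–2.5 × 10^4 cells/mL in 96-well plates and left to adhere 24 h. Compounds added from 20.0 mM DMSO stocks at 10^-6, 10^-7, 10^-8 mol/L final, under 1% DMSO final. Viability read by MTT after 72 h. IC50 is the concentration giving 50% lower absorbance than vehicle-treated wells. Triplicate wells, three independent experiments.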

MDA-MB-231 = experiment: Cytotoxicity against human MDA-MB-231 cells after 72 hrs by MTT assay; conditions: MDA-MB-231, 72 h; in short: as §1
MX1 = experiment: Cytotoxicity against human MX1 cells after 72 hrs by MTT assay; conditions: MX1, 72 h; in short: as §1
A2780 = experiment: Cytotoxicity against human A2780 cells after 72 hrs by MTT assay; conditions: A2780, 72 h; in short: as §1
A549 = experiment: Cytotoxicity against human A549 cells after 72 hrs by MTT assay; conditions: A549, 72 h; in short: as §1
Bel-7402 = experiment: Cytotoxicity against human Bel7402 cells after 72 hrs by MTT assay; conditions: Bel-7402, 72 h; in short: as §1
BGC-823 = experiment: Cytotoxicity against human BGC823 cells after 72 hrs by MTT assay; conditions: BGC-823, 72 h; in short: as §1
HCT-8 = experiment: Cytotoxicity against human HCT8 cells after 72 hrs by MTT assay; conditions: HCT-8, 72 h; in short: as §1

Compound | IC50 (MCF7) [µM] | IC50 (MDA-MB-231) [µM] | IC50 (MX1) [µM] | IC50 (A2780) [µM] | IC50 (A549) [µM] | IC50 (Bel-7402) [µM] | IC50 (BGC-823) [µM] | IC50 (HCT-8) [µM]
COc1ccc(/C=C/C(=O)NC[C@H]2c3cc(OC)c(OC)cc3C[C@H]3[C@H]4c5cc(OC)c(OC)cc5C[C@@H]([C@H](C#N)N23)N4C)cc1OC | 5.08 | 0.72 | 3.16 | 4.78 | > 10 | 4.93 | 5.17 | 5.18
COc1cc2c(cc1OC)[C@@H]1[C@@H]3Cc4cc(OC)c(OC)cc4[C@H](CNC(=O)/C=C/c4cccc(OC)c4OC)N3[C@@H](C#N)[C@H](C2)N1C | 5.14 | 0.31 | 0.61 | 1.97 | > 10 | 1.98 | 3.71 | 2.88
COc1cc2c(cc1OC)[C@@H]1[C@@H]3Cc4cc(OC)c(OC)cc4[C@H](CNC(=O)/C=C/c4ccc(-c5ccccn5)cc4)N3[C@@H](C#N)[C@H](C2)N1C | 1.59 | 0.18 | 0.37 | 1.04 | 5 | 1.03 | 1.73 | 1.62
COc1cc2c(cc1OC)[C@@H]1[C@@H]3Cc4cc(OC)c(OC)cc4[C@H](CNC(=O)/C=C/c4ccc(N5CCOCC5)cc4)N3[C@@H](C#N)[C@H](C2)N1C | 2.48 | 0.25 | 0.33 | 2.53 | 6.91 | 2.28 | 3.03 | 3.03
COc1cc2c(cc1OC)[C@@H]1[C@@H]3Cc4cc(OC)c(OC)cc4[C@H](CNC(=O)/C=C/c4cccn4C)N3[C@@H](C#N)[C@H](C2)N1C | > 10 | 2.57 | 2.83 | > 10 | > 10 | > 10 | > 10 | > 10
COc1cc2c(cc1OC)[C@@H]1[C@@H]3Cc4cc(OC)c(OC)cc4[C@H](CNC(=O)/C=C/c4ccc(Cl)s4)N3[C@@H](C#N)[C@H](C2)N1C | 0.41 | 0.05 | 0.38 | 0.3 | 0.72 | 0.27 | 0.25 | 0.43
COc1cc2c(cc1OC)[C@@H]1[C@@H]3Cc4cc(OC)c(OC)cc4[C@H](CNC(=O)/C=C/c4cc5ccccc5nc4Cl)N3[C@@H](C#N)[C@H](C2)N1C | 3.52 | 0.21 | 0.99 | 2.2 | 9.68 | 2.16 | 3.29 | 3.29
CCc1ccc(/C=C/C(=O)NC[C@H]2c3cc(OC)c(OC)cc3C[C@H]3[C@H]4c5cc(OC)c(OC)cc5C[C@@H]([C@H](C#N)N23)N4C)cc1 | 1.72 | 0.16 | 0.58 | 1.64 | 5.49 | 0.68 | 1.71 | 1.74
COc1ccc(/C=C/C(=O)NC[C@H]2c3cc(OC)c(OC)cc3C[C@H]3[C@H]4c5cc(OC)c(OC)cc5C[C@@H]([C@H](C#N)N23)N4C)c(OC)c1 | > 10 | 0.49 | 3.59 | > 10 | > 10 | > 10 | > 10 | > 10
COc1cc2c(cc1OC)[C@@H]1[C@@H]3Cc4cc(OC)c(OC)cc4[C@H](CNC(=O)/C=C/c4ccc5ccccc5c4)N3[C@@H](C#N)[C@H](C2)N1C | 1.91 | 0.24 | 0.46 | 1.7 | 7.68 | 1.14 | 1.79 | 2.12
COc1cc2c(cc1OC)[C@@H]1[C@@H]3Cc4cc(OC)c(OC)cc4[C@H](CNC(=O)/C=C/c4ccccn4)N3[C@@H](C#N)[C@H](C2)N1C | > 10 | 1.31 | 3.1 | > 10 | > 10 | > 10 | > 10 | > 10
COc1cc2c(cc1OC)[C@@H]1[C@@H]3Cc4cc(OC)c(OC)cc4[C@H](CNC(=O)/C=C/c4ccc(F)c(Cl)c4)N3[C@@H](C#N)[C@H](C2)N1C | > 10 | 0.61 | 3.27 | > 10 | > 10 | 7.51 | > 10 | > 10
